Assay outcomes: PubChem BioAssay, several laboratories
PPC-1+TRAIL kill = compounds killing PPC-1 cancer cells with TRAIL present, primary screen, TRAIL potentiator project, ATPLite luminescence, uHTS | PPC-1 cells + TRAIL, ATPLite viability luminescence | cell killing (% activity), % at 4 µM or 5 µM | 220,000 tested, 0.41% active | AID 1443, 2008;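 active = cell killing above 50% in the first pass at 4 µM, then a duplicate retest at 5 µM averaging 50% or more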;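 note: plate controls were cells with TRAIL plus DMSO for no effect and medium-only wells lacking cells for full effect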
Wee1 degr inh = Wee1 degradation inhibitors, primary screen, cell-based, HeLa, Wee1K328M-luciferase, luminescence; Wee1-like protein kinase (Homo sapiens), P30291; HeLa Luc-Wee1K328M stability; 100% = proteasome inhibitor MG132 effect; reporter increase, % at 5 µM; 220,000 tested, 1.2% active; AID 1321, 2008;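 active = activation above the mean of all tested compounds plus 3 SD, set per screening run, cut at about 8.8% in these data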;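 note: cells exposed to compound for 20 h before luminescence read; 0% = DMSO alone and 100% = MG132 at 30 µM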
PKD1 kinase inh = inhibitors of human PKD1 kinase, biochemical, fluorescence polarization. Serine/threonine-protein kinase D1 (Homo sapiens), Q15139. PKD1 kinase fluorescence polarization assay. inhibition, % (test concentration not listed). 200,000 tested, 0.056% active; in the data active = inhibition above about 50%
TRAIL sens C8 = viability loss with TRAIL in NB7+C8 cells, primary screen, TRAIL sensitizer project, cell-based, ATPlite luminescence; AID 624354, 2012; inhibition (viability loss, TRAIL sensitization), % at 10 µM; 360,000 tested, 1% active;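 active = compounds causing at least 50% loss of cell viability in the single-dose screen, relative to plate controls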
FLuc inh counter = firefly luciferase enzyme inhibitors, primary screen, artefact control for luciferase-based inhibitor screens, biochemical, luminescence, ATPLite. Luciferin 4-monooxygenase (Photinus pyralis), P08659. AID 1006, 2008. inhibition, % at 10 µM. 200,000 tested, 1.5% active. 10 min;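 active = inhibition above about 50% when tested at 10 µM, limit read from the data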
FLuc act counter = FLuc activators, initial screening, artefact control for FLuc-dependent activation tests, biochemical, ATPlite luminescence | AID 1027, 2008 | activation factor at 10 µM | ATPlite luciferase biochemical, 10 min; 0 = ATP-free wells, 1 = DMSO control | 200,000 tested, under 10 active;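 active = luciferase activation factor, scaled between plate controls, of at least 2 with compound at 10 µM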
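System: luciferase plus luciferin reagent, cell-free; medium: PBS as buffer for the ATP substrate; dosing: test compounds dosed from 2 mM stocks in 100% DMSO; timing: 10 min post-reagent at room temperature; measured by: luminescence measurement of luciferase light output; evaluation: luciferase activation, seen as luminescence increase over controls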
* = called active by the depositor; nt = not tested or not shown. In the library only some 2.2% were active in any assay of this set; here they are far more common.

SMILES | PPC-1+TRAIL kill | Wee1 degr inh | PKD1 kinase inh | TRAIL sens C8 | FLuc inh counter | FLuc act counter
COC(=O)Cn1c(=O)c(C(=O)CCl)c(N)n(Cc2ccccc2)c1=O | 10 | -3 | nt | 82* | nt | nt
CCn1nccc1C(=O)NC1=C(C#N)CCC1 | -2 | 5 | -13 | -27 | -5 | 1.1
N/C(=N\OC(=O)CC1CCCCC1)c1cccnc1 | 41 | -1 | -1 | 17 | 65* | 0.4
Cc1ccccc1Nc1nn2c(=O)c3ccccc3nc2s1 | 41 | 0 | 3 | 50* | 39 | 0.6
COc1ccc(Cl)cc1NC(=O)CN(C)C1CCCCC1 | -14 | 1 | 0 | 6 | -2 | 1
CC(=O)C1=C(O)C(=O)N(c2ccc(Br)cn2)C1c1ccc(F)cc1 (stereo not given) | 28 | 11* | -4 | 3 | -3 | 1
O=C(Nc1ccc2nc(-c3cccnc3)[nH]c2c1)C12CC3CC(CC(C3)C1)C2 | 19 | -1 | -6 | 36 | 29 | 0.7
COc1cc(/C=C(\C#N)c2nnc(N3CCOCC3)n2-c2ccccc2)ccc1O | -3 | -2 | 4 | 4 | 0 | 1
CC(/C=C/c1ccccc1)=N/NC(=O)c1cc([N+](=O)[O-])cc([N+](=O)[O-])c1 | 27 | 0 | 8 | 52* | -2 | 1
CC(C)CNC(=O)NC(=O)COc1ncnc2sccc12 | 4 | 9.4* | -4 | -12 | -9 | 1.1
COc1ccc(S(=O)(=O)N2CCN(c3ccc4nnc(-c5ccccc5)n4n3)CC2)cc1 | -21 | -1 | -13 | 54* | -2 | 1
O=C(NC(=S)Nc1ccccn1)c1ccc([N+](=O)[O-])cc1 | 13 | 0 | -4 | 47 | 59* | 0.4
CC(NC(=O)CCl)c1ccc(Cl)c(Cl)c1 (stereo not given) | 12 | 1 | -3 | 61* | -2 | 1
COc1ccc(-c2cc(C(=O)OCC(=O)Nc3cc(C)on3)c3ccccc3n2)cc1OC | 30 | 1 | -10 | 17 | 0 | 1
Cc1ccccc1NC(NC(=O)OCCn1c([N+](=O)[O-])cnc1C)C(Cl)(Cl)Cl (stereo not given) | 4 | 3 | -3 | -1 | -1 | 1
Cc1ccc(S(=O)(=O)N(Cc2ccccc2F)C(=O)N2CCN(C)CC2)cc1 | nt | nt | nt | -7 | nt | nt
c1ccc(-c2cn3c(n2)-c2ccccc2C3)cc1 | 44 | 1 | -1 | 69* | 87* | 0.1
CCOc1ccc2nc(NC(=O)c3ccc(C)o3)sc2c1 | nt | nt | nt | 58* | nt | nt
COc1ccc(/C=N/NC(=O)c2cc(C3CC3)[nH]n2)cc1OC | 9 | 2 | nt | 0 | nt | nt
Brc1ccc(-c2nnc(-c3cccc(Br)c3)o2)cc1 | 1 | 10* | -12 | -1 | 6 | 0.9
CC(C)(C)c1ccc(C(=O)CS(=O)(=O)c2ccccc2)cc1 | 13 | -3 | -3 | 11 | 54* | 0.5
COc1ccc(/C=N/NC(=O)CC(=O)NC2CCCCC2)cc1 | 34 | 6 | -1 | -2 | 2 | 1
Cc1ccc(/C=N/Nc2nnc(Cc3ccccc3)c(=O)[nH]2)o1 | 4 | 1 | 0 | 0 | 1 | 1
CN(CCC#N)C(=O)COC(=O)c1c2c(nc3ccccc13)/C(=C/c1ccco1)CC2 | 19 | 10* | -6 | 3 | 1 | 1
CN(C)C(=O)N1CCN(c2nc(-c3ccccc3)cs2)CC1 | nt | nt | nt | 58* | nt | nt
SMILES | PPC-1+TRAIL kill | Wee1 degr inh | PKD1 kinase inh | TRAIL sens C8 | FLuc inh counter | FLuc act counter
COc1ccc(CN=C2Nc3ccccc3CS2)cc1 | 32 | 1 | -6 | 14 | 53* | 0.5
COc1ccc(CN(C)C(=O)c2cccc(S(=O)(=O)N3CCc4ccccc43)c2)c(OC)c1 | nt | nt | nt | -4 | nt | nt
Cc1c(/C=C/C(=O)c2ccc(O)cc2)cnn1C | 26 | 3 | 2 | 28 | 58* | 0.4
O=c1c2[nH]c3ccc(F)cc3c2ncn1C1CCCCC1 | 14 | 0 | -5 | 51* | 6 | 0.9
NC(=S)NN=C1c2cc(OCCN3CCOCC3)ccc2-c2ccc(OCCN3CCOCC3)cc21 | nt | nt | nt | 84* | nt | nt
O=C1CC(c2ccc3c(c2)OCCO3)Oc2ccc([N+](=O)[O-])cc21 (stereo not given) | nt | nt | nt | 64* | nt | nt
O=C(COC(=O)c1cc(-c2ccccc2)nc2ccccc12)Nc1ccc2c(c1)OCO2 | 19 | 0 | 1 | -1 | 1 | 1
CCOc1ccc(N2C(=O)Nc3ccccc3C2(O)C(=O)NCc2ccc(C)cc2)cc1 (stereo not given) | 6 | 12* | 5 | -11 | -8 | 1.1
Cn1cnc([N+](=O)[O-])c1Sc1ncnc2nc[nH]c12 | 17 | 0 | nt | 67* | nt | nt
Cc1ccc(NC(=O)COc2ccccc2[N+](=O)[O-])nc1 | 32 | 4 | 5 | 60* | 80* | 0.2
Cc1cc(NC(=O)c2sc3ccccc3c2O)no1 | nt | nt | nt | 6 | nt | nt
Cc1cccnc1Sc1c([N+](=O)[O-])ncn1C | 10 | 0 | -7 | -4 | -3 | 1
CC(=O)Nc1ccc(NC(=O)CSc2nnc(NC(=O)c3ccccc3F)s2)cc1 | nt | nt | nt | 66* | nt | nt
C#CCN(C[C@@H]1[C@@H](OC(=O)NCc2ccccc2F)[C@@H](OC(=O)NCc2ccccc2F)Cn2c(=O)ccc(=O)n21)S(=O)(=O)c1ccc(C)cc1 | nt | nt | nt | 81* | nt | nt
O=C(Nc1ccc(OCC(F)(F)C(F)F)c(C(F)(F)F)c1)c1ccc(Cl)cc1 | nt | -2 | -5 | 77* | nt | nt
COCCOn1c(SCCOC)nc2ccccc2c1=O | 3 | 1 | nt | 3 | nt | nt
COc1ccc(CCC(=O)NC2CCC(C)CC2)cc1 (stereo not given) | nt | nt | nt | 4 | nt | nt
COc1cccc(/C=C/C(=O)N2CCN(c3n[nH]c(=O)[nH]c3=O)CC2)c1OC | 10 | -1 | -7 | 4 | 12 | 0.9
N#CC(c1ccccc1)N(CCCCl)C(=O)c1ccc(Br)cc1 (stereo not given) | 20 | 1 | -13 | 1 | -8 | 1.1
O=C(NC(=S)Nc1cccnc1)c1cccs1 | 5 | -1 | 1 | 4 | 3 | 1
Cc1ccnc(NC(=S)N2CCN(c3cccc(C(F)(F)F)c3)CC2)c1 | nt | nt | nt | -5 | nt | nt
O=C(Nc1cccc(F)c1)Nc1nnc([C@@H]2O[C@H](CO)[C@@H](O)[C@H]2O)s1 | nt | nt | nt | -4 | nt | nt
CC(=O)/C(N=Nc1c(C)n(C)n(-c2ccccc2)c1=O)=C(\C)O | -9 | -2 | 0 | 4 | -8 | 1.1
CN(c1ccc(C(=O)Nc2ccc3c(c2)OCCO3)cc1)S(C)(=O)=O | 36 | -3 | 3 | 42 | 56* | 0.4
COc1ccccc1NC(=O)c1cc(S(=O)(=O)NCc2ccccc2)ccc1F | 16 | 9.2* | 2 | 3 | 1 | 1
O=C(COc1ccccc1)NC1=NCCS1 | 1 | 2 | -7 | -5 | 31 | 0.7
CC(C)(C)c1nc(SCC(=O)N2CC(=O)Nc3ccccc32)c2ccccc2n1 | 10 | -5 | -1 | -8 | -4 | 1
Nc1nc(CCl)nc(Nc2cccc3ccccc23)n1 | 27 | 7 | nt | 95* | nt | nt
CCN(CC)S(=O)(=O)c1ccc(C(=O)NNC2=NS(=O)(=O)c3ccccc32)cc1 | nt | nt | nt | 5 | nt | nt
C=CCn1c(C)cc(C(=O)COC(=O)[C@@H](NC(=O)c2ccccc2Cl)C(C)C)c1C | 77* | 3 | -7 | 85* | 96* | 0
